MIC data for ten molecules are collected here from ChEMBL document CHEMBL3632529, “1,2,3-Triazole pharmacophore-based benzofused nitrogen/sulfur heterocycles with potential anti-Moraxella catarrhalis activity” (2015).

In brackets after ≈: the same amount, converted by molar mass. Bounds are passed on as bounds.

What all share (format): functional
The test system of test [1] is Staphylococcus aureus. The test is described as follows: Antibacterial activity against Staphylococcus aureus ATCC 29213 after overnight incubation by broth microdilution method. The essentials:
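Colonies were grown on Mueller Hinton agar and suspended directly to give 5 × 10⁴ cfu/well. MIC was by CLSI broth microdilution with double dilutions of compound and azithromycin as the reference. Read-out was visual after overnight incubation at 37 °C in ambient air.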
A general note: Dilution methods test growth across graded concentrations, often in twofold steps.

The test system of test [2] is Streptococcus pneumoniae. As to the kind of experiment: Antibacterial activity against Streptococcus pneumoniae ATCC 49619 after overnight incubation by broth microdilution method. The gist of the method:
(§1)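 Streptococci were grown on Mueller-Hinton agar with 5% sheep blood. CLSI broth microdilution MIC used double dilutions, with azithromycin as the reference. The test medium was modified by substituting 5% horse serum for lysed horse blood. Direct colony suspension inocula gave 5 × 10⁴ cfu/well. Growth was read visually after overnight incubation at 37 °C in ambient air.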

In test [3] the test system is Streptococcus pyogenes. As to the kind of experiment: Antibacterial activity against Streptococcus pyogenes ATCC 700294 after overnight incubation by broth microdilution method. The essentials:
as §1

Test [4] has as its system Escherichia coli. As to the kind of experiment: Antibacterial activity against Escherichia coli ATCC 25922 after overnight incubation by broth microdilution method. The gist of the method: (§2)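 MIC per CLSI standard broth microdilution, with azithromycin as the reference antibiotic. Compounds were tested as double dilutions. Inocula were made by direct colony suspension at 5 × 10⁴ cfu/well. MIC was read visually after overnight incubation at 37 °C in ambient air.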

For test [5], the system named is Moraxella catarrhalis. The test is described as follows: Antibacterial activity against Moraxella catarrhalis ATCC 23246 after overnight incubation by broth microdilution method. The essentials:
as §2

In test [6] the test system is Haemophilus influenzae. As to the kind of experiment: Antibacterial activity against Haemophilus influenzae ATCC 49247 after overnight incubation by broth microdilution method. The gist of the method:
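Bacteria were grown on Mueller Hinton chocolate agar. MIC was then determined by CLSI broth microdilution, with azithromycin as the reference and compounds as double dilutions. Inocula were prepared by direct colony suspension at 5 × 10⁴ cfu/well. Plates were read visually after overnight incubation at 37 °C in ambient air.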

`Cc1ccc2nc(-c3ccc(NCc4cn(-c5ccc(Cl)cc5)nn4)cc3)sc2c1`: the MIC is over 128 mg/L in test [1]; over 128 mg/L in test [2]; over 128 mg/L in test [3]; over 128 mg/L in test [4]; 64 mg/L (≈ 148 µM) in test [5]; over 128 mg/L in test [6].

In the case of `Cc1ccc2nc(-c3ccc(NCc4cn(Cc5cc(=O)oc6cc(O)ccc56)nn4)cc3)sc2c1`, the MIC in test [1], in test [2], in test [3], in test [4] and in test [6] was over 128 mg/L in each case.

For the molecule `Cc1nc2ccccc2n1Cc1cn(-c2ccc(C(F)(F)F)cc2)nn1`, the MIC in test [1] was over 128 mg/L; in test [2] it was over 128 mg/L; in test [3] it was over 128 mg/L; in test [4] it was over 128 mg/L; in test [5], 64 mg/L (≈ 179 µM); in test [6] it was over 128 mg/L.

As for `CC[C@H]1OC(=O)[C@H](C)[C@@H](O[C@H]2C[C@@](C)(OC)[C@@H](O)[C@H](C)O2)[C@H](C)[C@@H](O[C@@H]2O[C@H](C)C[C@H](N(C)C)[C@H]2O)[C@](C)(O)C[C@@H](C)CN(C)[C@H](C)[C@@H](O)[C@]1(C)O` [AZITHROMYCIN], the MIC stood at 2 mg/L (≈ 2.67 µM) in test [1]; 0.25 mg/L (≈ 0.334 µM) in test [2]; 0.125 mg/L (≈ 0.167 µM) in test [3]; 8 mg/L (≈ 10.7 µM) in test [4]; 0.25 mg/L (≈ 0.334 µM) in test [5]; 2 mg/L (≈ 2.67 µM) in test [6].

Consider `FC(F)(F)c1ccc(-n2cc(Cn3cnc4ccccc43)nn2)cc1`, for which the MIC is over 128 mg/L in test [1]; over 128 mg/L in test [2]; over 128 mg/L in test [3]; over 128 mg/L in test [4]; 16 mg/L (≈ 46.6 µM) in test [5]; over 128 mg/L in test [6].

With `Fc1ccc(-n2cc(Cn3cnc4ccccc43)nn2)cc1`, the MIC was over 128 mg/L in test [1]; over 128 mg/L in test [2]; over 128 mg/L in test [3]; over 128 mg/L in test [4]; 1 mg/L (≈ 3.41 µM) in test [5]; over 128 mg/L in test [6].

In the case of `Clc1cc(Cl)cc(-n2cc(Cn3cnc4ccccc43)nn2)c1`, the MIC in test [1] is over 128 mg/L; in test [2], over 128 mg/L; in test [3], over 128 mg/L; in test [4] it was over 128 mg/L; in test [5] it was 16 mg/L (≈ 46.5 µM); in test [6], over 128 mg/L.

For the molecule `Cc1ccc2nc(-c3ccc(NCc4cn(-c5ccc(F)cc5)nn4)cc3)sc2c1`, the MIC was over 128 mg/L in test [1]; over 128 mg/L in test [2]; over 128 mg/L in test [3]; over 128 mg/L in test [4]; 128 mg/L (≈ 308 µM) in test [5]; over 128 mg/L in test [6].

Regarding `Clc1ccc(-n2cc(Cn3cnc4ccccc43)nn2)cc1`, the MIC in test [1] was over 128 mg/L; in test [2], over 128 mg/L; in test [3], over 128 mg/L; in test [4], over 128 mg/L; in test [5], 0.5 mg/L (≈ 1.61 µM); in test [6], over 128 mg/L.

For `Fc1ccccc1-n1cc(Cn2cnc3ccccc32)nn1`, the MIC in test [1] is over 128 mg/L; in test [2], over 128 mg/L; in test [3], over 128 mg/L; in test [4], over 128 mg/L; in test [5], 128 mg/L (≈ 436 µM); in test [6] it was over 128 mg/L.
